We go through 19 molecules from ChEMBL document CHEMBL1157828, “Design, synthesis and pharmacological evaluation of novel naphthalenic derivatives as selective MT(1) melatoninergic ligands” (Bioorg Med Chem, 2010).

Assay [1] deals with T1, Melatonin receptor type 1B (Homo sapiens, UniProt P49286).
T1 sequence (P49286 whole entry): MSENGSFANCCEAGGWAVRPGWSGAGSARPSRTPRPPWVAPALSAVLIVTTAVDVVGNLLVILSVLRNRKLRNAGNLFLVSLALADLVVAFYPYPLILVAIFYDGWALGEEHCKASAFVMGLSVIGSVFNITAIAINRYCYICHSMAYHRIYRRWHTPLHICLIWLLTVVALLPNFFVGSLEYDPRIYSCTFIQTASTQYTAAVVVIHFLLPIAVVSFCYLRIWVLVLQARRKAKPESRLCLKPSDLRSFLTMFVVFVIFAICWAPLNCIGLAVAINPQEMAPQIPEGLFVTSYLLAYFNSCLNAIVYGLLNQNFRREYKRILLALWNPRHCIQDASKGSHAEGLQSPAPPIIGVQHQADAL
Put plainly: Displacement of 2-[125I]iodomelatonin from human MT2 receptor expressed in CHO cells. It counts as cell-based. The method in brief:
(§1)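 Membranes from CHO cells stably expressing human MT1 or MT2, grown in DMEM with 10% fetal calf serum, homogenized in Tris/EDTA and pelleted at 95,000g. Incubated with 20 pM 2-[125I]-iodomelatonin and test drug in 50 mM Tris/HCl pH 7.4, 5 mM MgCl2, 120 min at 37 °C. Stopped by filtration onto PEI-soaked GF/B filters. Ki = IC50/(1+[L]/KD) from seven-concentration curves.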

Assay [2] addresses T1, Melatonin receptor type 1B. Put plainly: Agonist activity at human MT2 receptor expressed in CHO cells by [35S]GTPgamma binding assay. The class given is functional, cell-based.
Assay [3] deals with T2, Melatonin receptor type 1A (Homo sapiens, UniProt P48039). Nature of the assay: Agonist activity at human MT1 receptor expressed in CHO cells by [35S]GTPgamma binding assay. The class given is functional, cell-based.
T2 sequence (P48039 whole entry): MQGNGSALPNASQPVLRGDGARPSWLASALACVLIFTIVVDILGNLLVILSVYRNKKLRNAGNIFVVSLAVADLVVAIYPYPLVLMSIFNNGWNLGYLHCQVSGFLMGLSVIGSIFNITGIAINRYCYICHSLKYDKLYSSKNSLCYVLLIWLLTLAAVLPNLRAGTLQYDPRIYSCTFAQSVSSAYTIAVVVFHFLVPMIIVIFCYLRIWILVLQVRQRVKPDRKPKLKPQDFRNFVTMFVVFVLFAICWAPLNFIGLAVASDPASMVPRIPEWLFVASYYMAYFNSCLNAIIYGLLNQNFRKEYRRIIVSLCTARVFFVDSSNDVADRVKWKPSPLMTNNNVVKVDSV
Assay [4] concerns the target T2, Melatonin receptor type 1A. Nature of the assay: Displacement of 2-[125I]iodomelatonin from human MT1 receptor expressed in CHO cells. The class given is cell-based. The method in brief: as §1
The species named for assay [5] is Homo sapiens. Nature of the assay: Selectivity ratio of Ki for human MT2 receptor to Ki for human MT1 receptor.

For the molecule `CC(=O)NCCc1cccc2ccc(OCCCCOc3ccc4scc(CCNC(C)=O)c4c3)cc12`, the Ki (usually a dissociation constant, usually derived from enzyme kinetics or from competition with a known ligand) in assay [1] amounted to 16.9 nM; in assay [4], 3.47 nM. Besides, the EC50 – broadly, the concentration that produces a half-maximal response – turned out to be 20.6 nM in assay [2] and 1.94 nM in assay [3]. Besides, the Ratio Ki in assay [5] came out at 5.
For `O=C(NCCCc1ccc2nc(CCCCc3ccccc3)oc2c1)C1CC1`, the Ratio Ki in assay [5] stood at 35.
For the molecule `CC(=O)NCCc1cccc2ccc(OCCCCOc3ccc4cc(C(C)C(=O)O)ccc4c3)cc12` (centres undefined), the Ki turned out to be 59.1 nM in assay [1] and 1.51 nM in assay [4]. The EC50 was determined as 161 nM in assay [2] and 22 nM in assay [3]. Besides, the Ratio Ki in assay [5] worked out at 39.
As for `CC(=O)NCCc1cccc2ccc(OCCCCOc3ccc4[nH]cc(CCNC(C)=O)c4c3)cc12`, the Ki in assay [1] is 84.3 nM; in assay [4], 4.04 nM. In addition, the EC50 in assay [3] amounted to 2.38 nM. In addition, in assay [5], the Ratio Ki stood at 21.
As to `C=CCC(=O)NCCc1cccc2ccc(OCCCCOc3ccc4cccc(CCNC(C)=O)c4c3)cc12`, the Ki in assay [1] stood at 8.45 nM; in assay [4], 0.79 nM. This molecule yielded an EC50 in assay [3] of 12 nM. The Ratio Ki in assay [5] was found to be 11.
On to `CC(=O)NCCc1cccc2ccc(OCCCCOc3ccc(-c4ccc(C(=O)O)cc4)cc3)cc12`, for which the Ki in assay [1] was found to be 51.3 nM; in assay [4], 0.55 nM. In assay [3], a half-maximal response (EC50) required 26.1 nM. In assay [5], the Ratio Ki stood at 93.
For `CC(=O)NCCc1cccc2ccc(OCCCCOc3ccc4cccc(CC(=O)O)c4c3)cc12`, in that order: 45.8 nM, 9.1 nM, 3.14 nM and 5.
For `CC(=O)NCCc1cccc2ccc(OCCCCOc3ccc4cccc(CCNC(=O)c5ccco5)c4c3)cc12`, in that order: 11.8 nM, 0.64 nM, 11.2 nM and 18.
For `C=CCC(=O)NCCc1cccc2ccc(OCCCCOc3ccc4cccc(CCNC(=O)CC=C)c4c3)cc12`, the Ki in assay [1] was 10.9 nM; in assay [4], 0.92 nM. The EC50 in assay [2] stood at 40.2 nM; in assay [3], 16.1 nM. The Ratio Ki in assay [5] came to 12.
Consider `COC(=O)Cc1cccc2ccc(OCCCCOc3ccc4cccc(CCNC(C)=O)c4c3)cc12`, for which the Ki is 1.84 nM in assay [1] and 0.07 nM in assay [4]. Also, in assay [3], it took 2.89 nM to reach a half-maximal effect (EC50). In addition, in assay [5], the Ratio Ki stood at 26.
Regarding `COC(=O)C(C)c1ccc2cc(OCCCCOc3ccc4cccc(CCNC(C)=O)c4c3)ccc2c1` (centres undefined), the Ki in assay [1] is 4.22 nM; in assay [4], 0.37 nM. Moreover, the EC50 worked out at 88 nM in assay [2] and 21.7 nM in assay [3]. Further, the Ratio Ki in assay [5] worked out at 11.
On to `CC(=O)NCCc1cccc2ccc(OCCCCOc3ccc4occ(CCNC(C)=O)c4c3)cc12`, for which the Ki in assay [1] turned out to be 13.9 nM; in assay [4], 1.38 nM. In addition, the EC50 in assay [3] came out at 2.49 nM. Also, the Ratio Ki in assay [5] came out at 10.
For `COC(=O)c1ccc(-c2ccc(OCCCCOc3ccc4cccc(CCNC(C)=O)c4c3)cc2)cc1`, in that order: 19.1 nM, 2.37 nM, 46.2 nM and 8.
On to `CC(=O)NCCc1cccc2ccc(OCCCCOc3ccc4c(c3)C(CCNC(C)=O)CCC4)cc12` (centres undefined), for which the Ki in assay [1] is 6.79 nM; in assay [4] it was 0.26 nM. Moreover, in assay [3], the response was half-maximal at 7.75 nM (EC50). For the same molecule, in assay [5], the Ratio Ki is 26.
`CC(=O)NCCc1cccc2ccc(OCCCCOc3ccc(-c4ccc(CO)cc4)cc3)cc12`: the Ki amounted to 6.53 nM in assay [1] and 0.09 nM in assay [4]. In addition, the figures for the EC50 in assay [2] and in assay [3] were 26 nM and 2.37 nM, respectively. Further, the Ratio Ki in assay [5] is 72.
Consider `O=C(NCCc1cccc2ccc(OCCCCOc3ccc4cccc(CCNC(=O)C5CC5)c4c3)cc12)C1CC1`, for which the Ki in assay [1] is 13.6 nM; in assay [4], 1.01 nM. In assay [2], this molecule had an EC50 of 134 nM. The Ratio Ki in assay [5] was 13.
Regarding `CC(=O)NCCc1cccc2ccc(-c3ccc4cccc(CCNC(C)=O)c4c3)cc12`, the Ratio Ki in assay [5] worked out at 70.
As to `CC(=O)NCCc1cccc2ccc(OCCCCOc3ccc4cccc(CCNC(C)=O)c4c3)cc12`, the values for the EC50 in assay [2] and in assay [3] were 405 nM and 73 nM, respectively. Also, the Ratio Ki in assay [5] came out at 120.
With `CC(=O)NCCc1cccc2ccc(OCCCCOc3ccc4cccc(CCNC(=O)C5CC5)c4c3)cc12`, the results for the Ki in assay [1] and in assay [4] were 11.1 nM and 1.07 nM, respectively. In assay [3], this molecule registered an EC50 of 9.1 nM. Besides, in assay [5], the Ratio Ki turned out to be 10.
